Compounds with a hit are over-represented: about 1.9% of the library has one in this group of screens.
RAD52 anneal inh: blocks human RAD52 DNA annealing. P43351. recombinant RAD52 DNA annealing, FRET fluorescence. inhibition, % at 18.7 µM. actives 0.46% (n = 360,000);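 active = every replicate showing at least 50% inhibition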
RAD54 inh: RAD54 (human) branch migration inhibition | RAD54 Holliday junction branch migration, FAM/BHQ fluorescence | AID 602329 | inhibition, % at 10.4 µM | actives 0.14% (n = 360,000);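 active = mean normalized replicate activity at least 40 and at least half of replicates scoring 40 or more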;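 note: 0% = median of neutral control wells and 100% = median of positive control wells; inhibitors cause a drop in the FAM fluorescence signal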
Target sequence (Q92698 whole entry, looked up): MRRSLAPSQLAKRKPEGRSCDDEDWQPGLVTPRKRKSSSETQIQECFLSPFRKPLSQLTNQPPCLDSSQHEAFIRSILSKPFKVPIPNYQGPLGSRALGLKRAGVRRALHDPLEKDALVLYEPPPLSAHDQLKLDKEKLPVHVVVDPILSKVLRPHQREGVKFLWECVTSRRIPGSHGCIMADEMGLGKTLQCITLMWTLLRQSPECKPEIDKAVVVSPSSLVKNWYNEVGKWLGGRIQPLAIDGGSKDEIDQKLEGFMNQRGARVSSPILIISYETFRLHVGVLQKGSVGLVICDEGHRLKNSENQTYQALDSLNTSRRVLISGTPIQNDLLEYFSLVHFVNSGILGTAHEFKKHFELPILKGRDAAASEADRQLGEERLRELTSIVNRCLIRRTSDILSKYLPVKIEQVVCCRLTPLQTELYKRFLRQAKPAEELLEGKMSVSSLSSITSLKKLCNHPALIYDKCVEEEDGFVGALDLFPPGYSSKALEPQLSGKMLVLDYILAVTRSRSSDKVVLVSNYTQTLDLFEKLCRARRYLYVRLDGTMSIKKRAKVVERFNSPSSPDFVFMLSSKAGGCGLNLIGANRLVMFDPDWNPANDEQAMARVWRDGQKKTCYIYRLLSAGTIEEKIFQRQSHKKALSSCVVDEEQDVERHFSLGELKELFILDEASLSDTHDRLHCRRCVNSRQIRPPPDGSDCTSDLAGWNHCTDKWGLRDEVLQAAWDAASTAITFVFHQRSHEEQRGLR
Cneo AK release: causes C. neoformans cell lysis; adenylate kinase release luminescence, 4 h; normalised: neutral wells 0, clomiphene wells 100; lysis activity, % at 15 µM; actives 0.2% (n = 360,000); AID 651654;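 active = mean lysis activity across replicates of at least 80%, whatever share of replicates individually reach that level; inactive = mean lysis activity below 80%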
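Test system: log-phase Cryptococcus neoformans yeast cells; Quantity: yeast cell density of 5 × 10^6 cells/mL; Buffer or medium: YPD; Doses: single compound concentration per well; Timing: 4 h at 37 °C static, read 1 h later; Measured by: AK luminescence; Read-out basis: lysis from increased AK signal; Control set: Clomiphene as positive control.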
rRNA inh HTS: inhibits bacterial ribosomal RNA function over humanized ribosomes; E. coli WT GFP vs humanized-ribosome RFP mutants, fluorescence, 24 h; active compounds read low; DMSO median 0, no signal -100; actives 1.6% (n = 350,000); GFP signal change (wild-type ribosome), % (test concentration not listed);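 active = significant combined selectivity score with lowered wild-type GFP, culture density cut under 30%, mutant RFP and density less affected; inactive = any of these conditions unmet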
PglD DTNB: inhibitors of Campylobacter jejuni PglD acetyltransferase; purified PglD enzyme, DTNB colorimetric CoA detection; actives 0.098% (n = 360,000); inhibition, % at 12.5 µM; in the data active = inhibition above about 16%, passing the limit was not always enough
* marks the source's active call; other numbers are inactive results; ! = repeats disagree.

Cc1noc(NS(=O)(=O)c2ccc(NC(=O)CSc3nc4c(cc3C#N)CCCC4)cc2)c1C was read as RAD52 anneal inh -22.8, RAD54 inh -1.8, Cneo AK release -1.6, rRNA inh HTS -24.7* and PglD DTNB 1.6.
Screening Cc1oc2c(CN3CCOCC3)c(O)ccc2c(=O)c1-c1ccccc1 returned RAD52 anneal inh -0.9, RAD54 inh -12.0, Cneo AK release 1.4, rRNA inh HTS -24.5* and PglD DTNB 3.2.
Screening CO[C@@H]1CC[C@H]2CCOc3ccc(C#N)cc3C(=O)N(C)CCCC(=O)N(C)C[C@H]1O2 returned RAD52 anneal inh -9.5, RAD54 inh -6.2, Cneo AK release 1.7, rRNA inh HTS 3.8 and PglD DTNB 0.9.
Screening COc1ccc2c3c(n(C)c2c1)[C@H](CO)N(C(=O)Nc1cccc(F)c1)CC31CCN(C)CC1 returned rRNA inh HTS 6.5.
`Cn1c(N)c(C(=O)COC(=O)c2ccc(Cl)c(S(=O)(=O)N3CCCC3)c2)c(=O)n(C)c1=O` gave RAD52 anneal inh -1.3, RAD54 inh -3.4, Cneo AK release 2.8, rRNA inh HTS -25.9* and PglD DTNB 1.6.
Nc1ccc(N=Nc2ccc(N)cc2)cc1 was read as RAD52 anneal inh -11.3 and rRNA inh HTS -24.6*.
Screening NCC[C@@H]1CC[C@H](NC(=O)c2ccccc2F)[C@H](CO)O1 returned RAD52 anneal inh -5.2, RAD54 inh 3.1, Cneo AK release -3.2, rRNA inh HTS 2.4 and PglD DTNB 0.4.
Cn1c(CSCc2ccc(Cl)cc2)n[nH]c1=S was read as RAD52 anneal inh -18.0, RAD54 inh -2.9, Cneo AK release -4.3, rRNA inh HTS -23.2* and PglD DTNB -3.5.
O=C(C1CCCCC1)N1CC2(C1)[C@@H](c1ccccc1)[C@@H](CO)N2C(=O)NC1CCCC1 was read as RAD52 anneal inh 3.4 and rRNA inh HTS -3.5.
For O=C(CSc1cccc[n+]1[O-])C12CC3CC(CC(C3)C1)C2 the results were RAD52 anneal inh -17.6 and rRNA inh HTS -27.2*.
`COc1ccc(S(=O)(=O)N(C)C[C@@H]2OCCCC[C@H](C)Oc3ccc(NC(=O)Nc4ccccc4)cc3C(=O)N([C@H](C)CO)C[C@@H]2C)cc1` gave RAD54 inh 3.3, Cneo AK release 0.6, rRNA inh HTS 0.3 and PglD DTNB -6.6.
Screening NC(=O)N/N=C(/CCCCCC/C(=N\NC(N)=O)c1ccccc1)c1ccccc1 returned RAD52 anneal inh -12.6, RAD54 inh 13.8, Cneo AK release -2.3, rRNA inh HTS -26.2* and PglD DTNB 5.4.
For CCCNC(=O)N(C)C[C@H]1Oc2cc(C#Cc3ccccn3)ccc2S(=O)(=O)N([C@@H](C)CO)C[C@@H]1C the results were RAD52 anneal inh -12.2, RAD54 inh 3.7, Cneo AK release -2.5, rRNA inh HTS -2.0 and PglD DTNB -16.0.
S=C(NCCc1ccccc1)Nc1ccc(Cl)cc1 was read as RAD52 anneal inh 3.5 and rRNA inh HTS -54.0.
`C[C@@H]1CN([C@@H](C)CO)C(=O)c2cc(NC(=O)c3ccncc3)ccc2O[C@@H](C)CCCCO[C@H]1CN(C)Cc1ccc(C(=O)O)cc1` gave RAD52 anneal inh 95.8*, RAD54 inh 1.3, Cneo AK release -1.4, rRNA inh HTS 1.2 and PglD DTNB -0.5.
Screening Oc1ccc(-c2csc(Nc3ncccn3)n2)cc1O returned RAD52 anneal inh -36.0 and rRNA inh HTS -29.8*.
O=C1OC(NCc2cccnc2)(c2ccc(Cl)cc2)c2ccccc21 (configuration not stated) was read as RAD52 anneal inh -8.7 and rRNA inh HTS -34.8*.
Screening Cc1cccc(OCc2nnc(SCC(=O)Nc3nccs3)o2)c1 returned RAD52 anneal inh -27.2 and rRNA inh HTS -40.6*.
`COc1ccccc1NC(=O)CN1CCC(c2nc3ccc(C)cc3[nH]2)CC1` gave RAD52 anneal inh -1.5, RAD54 inh 1.8, Cneo AK release -1.9, rRNA inh HTS -26.1* and PglD DTNB 4.0.
For C[C@H](O)C#Cc1ccc([C@@H]2[C@@H](CO)N3CCCCN(CC4CC4)C[C@H]23)cc1 the results were RAD52 anneal inh 0.2, RAD54 inh -4.5, Cneo AK release -3.2, rRNA inh HTS -0.5 and PglD DTNB 4.6.
`Cc1noc(NS(=O)(=O)c2ccc(NC(=O)CSc3nc4c(cc3C#N)CCC4)cc2)c1C` gave RAD52 anneal inh -18.3, RAD54 inh -12.6, Cneo AK release -0.2, rRNA inh HTS -9.2 and PglD DTNB 4.6.
`Cc1ccc(-c2nnc(N3CCN(C(=O)COc4cccc(C)c4)CC3)c3ccccc23)cc1` gave RAD52 anneal inh -22.9 and rRNA inh HTS -33.2*.
For COc1ccc2c3c(n(C)c2c1)[C@@H](CO)N(C(=O)Nc1ccc(F)cc1)CC31CN(S(=O)(=O)c2cccc(F)c2)C1 the results were rRNA inh HTS -0.9.
For COc1ccc(NC(=S)NC(C)c2ccncc2)cc1OC (configuration not stated) the results were RAD52 anneal inh -8.1, RAD54 inh 5.6, Cneo AK release -1.7, rRNA inh HTS 3.6 and PglD DTNB 0.0.
For COc1ccc(NC(=O)c2ccc([N+](=O)[O-])o2)cc1 the results were RAD52 anneal inh -14.9, RAD54 inh 5.0, Cneo AK release -0.9, rRNA inh HTS -56.9 and PglD DTNB -6.5.
O=C(O)[C@H](Cc1ccccc1)NC(=O)C(c1ccccc1)(c1ccccc1)c1ccccc1 was read as RAD52 anneal inh -9.7, RAD54 inh 8.7, Cneo AK release -6.4, rRNA inh HTS -22.9* and PglD DTNB -0.4.
`COc1ccc(S(=O)(=O)N2CC3(CN(C(=O)c4cccnc4)[C@@H](CO)c4c3c3ccc(OC)cc3n4C)C2)cc1` gave rRNA inh HTS -1.0.
For C[C@H](CO)N1C[C@H](C)[C@@H](CN(C)Cc2ccc(-c3ccccc3)cc2)Oc2ccc(NS(=O)(=O)c3ccc(F)cc3)cc2CC1=O the results were rRNA inh HTS 2.2.
`Cc1cc(=O)c2ccccc2n1CC(=O)NCc1ccccc1` gave RAD54 inh 2.9, Cneo AK release -3.7 and PglD DTNB -6.1.
`Oc1ccc(-c2csc(-c3cccnc3)n2)cc1O` gave RAD52 anneal inh -9.4, RAD54 inh 12.4, Cneo AK release -9.2, rRNA inh HTS -16.8 and PglD DTNB -2.0.
COc1cccc(-c2cn(CC[C@@H]3CC[C@H](NC(C)=O)[C@@H](CO)O3)nn2)c1 was read as RAD52 anneal inh -8.2, RAD54 inh -10.8, Cneo AK release 94.1*, rRNA inh HTS 2.6 and PglD DTNB 0.9.
`COc1ccc(NC(=O)N(C)C[C@H]2OCCCC[C@H](C)Oc3ccc(N(C)C)cc3C(=O)N([C@@H](C)CO)C[C@@H]2C)cc1` gave RAD52 anneal inh 7.9, RAD54 inh 2.8, Cneo AK release 2.8, rRNA inh HTS -3.1 and PglD DTNB 0.8.

Assay outcomes from PubChem.
